V1aR counter: activates human V1a receptor in oxytocin agonist counter-screen; P37288; CHO-V1R cells, Fluo-8 calcium fluorescence, agonist mode; 0% DMSO, 100% 3 nM vasopressin; activation, % at 3 µM; 320,000 compounds, 0.25% hits; AID 2797;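 active = activation above the mean activation of all tested compounds plus 3 SD, per screening run, cut at about 20% in these data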;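 note: signal is peak over basal fluorescence ratio across a 100 second FLIPR read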
Target sequence (P37288 whole entry, looked up): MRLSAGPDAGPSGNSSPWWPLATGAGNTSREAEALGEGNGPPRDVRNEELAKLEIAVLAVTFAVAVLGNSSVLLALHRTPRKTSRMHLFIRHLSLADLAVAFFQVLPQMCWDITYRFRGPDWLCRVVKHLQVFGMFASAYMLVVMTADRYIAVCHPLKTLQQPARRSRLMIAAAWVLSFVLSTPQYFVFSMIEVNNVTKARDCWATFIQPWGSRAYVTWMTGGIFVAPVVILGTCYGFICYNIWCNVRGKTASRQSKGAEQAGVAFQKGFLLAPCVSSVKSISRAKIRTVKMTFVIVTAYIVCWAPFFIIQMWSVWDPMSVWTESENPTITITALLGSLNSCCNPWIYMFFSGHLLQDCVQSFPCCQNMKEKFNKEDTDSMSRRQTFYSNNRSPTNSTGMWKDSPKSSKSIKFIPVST
OXTR ag: activates the human oxytocin receptor; CHO-OTR cells, Fluo-8 calcium fluorescence; normalized: DMSO 0%, oxytocin 100%; activation, % at 3 µM; 320,000 compounds, 0.32% hits;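 active = activation above the mean of all tested compounds plus 3 SD, cutoff set per screening run, cut at about 20% in these data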;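 note: peak over basal fluorescence ratio from a 100 s FLIPR kinetic read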
Target sequence (P30559 whole entry, looked up): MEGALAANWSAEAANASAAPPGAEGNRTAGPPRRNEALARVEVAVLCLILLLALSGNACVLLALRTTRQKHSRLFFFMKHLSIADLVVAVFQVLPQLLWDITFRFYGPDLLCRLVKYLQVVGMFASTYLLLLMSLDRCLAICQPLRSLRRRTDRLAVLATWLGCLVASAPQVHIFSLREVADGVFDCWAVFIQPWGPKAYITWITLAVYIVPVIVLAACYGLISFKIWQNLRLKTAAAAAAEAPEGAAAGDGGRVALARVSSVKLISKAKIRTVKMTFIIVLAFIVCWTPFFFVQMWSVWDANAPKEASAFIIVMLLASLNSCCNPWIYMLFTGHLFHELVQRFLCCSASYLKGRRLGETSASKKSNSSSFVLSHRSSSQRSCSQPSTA
TAAR1 antagonist: antagonists of human TAAR1; AID 624466; Q96RJ0; CHO RD-HGA16 TAAR1, Fluo-8 calcium fluorescence, antagonist; inhibition, % at 3 µM; 360,000 compounds, 1.5% hits;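 active = inhibition above a per-plate cutoff, the mean inhibition of test compounds on that plate plus 3 SD, cut at about 49% in these data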;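 note: 0% = DMSO plus EC80 beta-PEA response and 100% = DMSO alone without agonist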
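Test system – hTAAR1-expressing CHO RD-HGA16 cells, Gα16-coupled · Reagent – β-PEA at EC80 concentration, post-compound challenge · Compound dosing – 3 µM, single point · Timing – 140 s kinetic read after compound, 140 s after agonist · Detection – Fluo-8 intracellular calcium dye fluorescence, real-time kinetic reads · Control set – DMSO and EC80 PEA controls · Repeats – n of 1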
OXTR potentiator: human OXTR potentiation | P30559 | CHO-OTR cells, Fluo-8 calcium fluorescence, potentiator mode; 0% = oxytocin EC15, 100% = EC100 | activation, % at 3 µM | 320,000 compounds, 0.061% hits;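 active = activation above that plate's cutoff, the mean activation of tested compounds plus 3 SD, cut at about 6.6% in these data, passing the limit was not always enough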;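 note: 100% uses oxytocin at 75 nM as the full agonist control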
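Measured by – Fluo-8 calcium dye fluorescence · Test system – human OTR in CHO cells · Dosing – one concentration, 3.0 µM compound · Controls – EC15 oxytocin alone as 0%, 75 nM oxytocin as 100% · Evaluation – normalized max/min fluorescence ratio, % activation · Timing – 6 min pre-incubation, 100 s read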
TAAR1 agonist: human TAAR1 agonism. CHO RD-HGA16 TAAR1, Fluo-8 calcium fluorescence; vehicle wells 0%, saturating PEA agonist 100%. activation, % at 3 µM. 360,000 compounds, 0.99% hits. Q96RJ0. AID 624467;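 active = activation above the mean activation of all test compounds in the run plus 3 SD, cut at about 38% in these data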
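System: CHO-derived RD-HGA16 cells with stable Gα16 and human TAAR1 / Times: 17-24 h plating, Fluo-8 75 min 37 °C, 30 min RT / Technique: calcium-sensitive Fluo-8 signal, excitation 470-495, emission 515-575 nm / Measure: % activation relative to PEA EC100 response / Benchmarks: DMSO and PEA EC100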
TAAR1 nonsel count: nonselective antagonist in TAAR1 antagonist counter-screen; shares compounds with TAAR1 antagonist; counterscreen cell line, calcium fluorescence, antagonist mode; inhibition, % at 3 µM; 2,400 compounds, 77% hits; AID 651780; in the data active = inhibition above about 22%;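 note: CHO-Ga16 host cells stimulated with ATP at an EC80 level; 0% = agonist EC80 plus vehicle and 100% = vehicle without agonist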
TAAR1 ant conf: human TAAR1 antagonism, confirmed. 2,400 compounds, 40% hits. shares compounds with TAAR1 antagonist. TAAR1-expressing cells, fluorescence antagonist read-out. AID 651785. inhibition, % at 3 µM; in the data active = inhibition above about 49%;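 note: CHO-Ga16 host cells challenged with agonist PEA near its EC80; 0% = agonist at EC80 plus vehicle and 100% = vehicle with no agonist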
Ga16 nonsel ag: nonselective Ga16 agonism, counter-screen; shares compounds with TAAR1 antagonist; 2,400 compounds, 18% hits; Ga16-expressing cells, calcium fluorescence, agonist counterscreen; AID 651953; activation, % at 3 µM; in the data active = activation above about 12%;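 note: 0% = vehicle wells and 100% = saturating stimulus response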
TAAR1 ag counter: counter-screen for human TAAR1 antagonists: TAAR1 agonists. shares compounds with TAAR1 antagonist. hTAAR1 cell line, fluorescence activation, agonist mode. activation, % at 3 µM. 2,400 compounds, 2% hits. AID 651955; in the data active = activation above about 37%;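 note: CHO cells stably expressing TAAR1 with calcium dye readout; 0% = DMSO vehicle and 100% = full agonist response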
The depositor's hits bear a star; nt = no result given. The list is not random: actives were taken first. Their share in the collection is about 2.3%.

SMILES | V1aR counter | OXTR ag | TAAR1 antagonist | OXTR potentiator | TAAR1 agonist | TAAR1 nonsel count | TAAR1 ant conf | Ga16 nonsel ag | TAAR1 ag counter
COc1ccc(Nc2nc(-c3ccccc3)nc3ccccc23)cc1S(=O)(=O)N1CCOCC1 | 1.3 | 1.0 | 71.8* | -10.3 | 21.9 | 34.8* | 56.7* | 13.0* | 10.7
COc1ccc(CCNC(=O)c2ccc(NC(=O)CC3SC(N4CCCC4)=NC3=O)cc2)cc1 (stereo not drawn) | 0.2 | -0.6 | -9.2 | -6.3 | 0.9 | nt | nt | nt | nt
C[C@@H]1CN([C@@H](C)CO)C(=O)CCCn2cc(nn2)CO[C@H]1CN(C)C(=O)c1ccncc1 | nt | nt | 10.9 | nt | 2.6 | nt | nt | nt | nt
CCn1c(=NC(=O)c2cccc(N3C(=O)CCC3=O)c2)sc2c(C)ccc(OC)c21 | -0.1 | -0.7 | 60.5* | -0.9 | 11.9 | 30.5* | 47.1 | 6.5 | 5.6
COc1ccc(C(=O)Oc2cccc(Nc3ncnc4ccccc34)c2)cc1OC | 9.1 | 12.4 | 68.9* | -20.9 | 12.5 | 43.4* | 53.6* | 11.6* | 4.9
Cc1ccc(-c2[nH]c3ccccc3c2C(C[N+](=O)[O-])c2ccco2)cc1 (stereo not drawn) | 0.3 | -1.2 | 63.4* | -5.2 | 14.9 | 2.3 | 23.7 | 2.7 | 0.7
C/C=C/c1ccc(OCC(O)CNCC(c2ccc(OC)cc2)N(C)C)c(OC)c1 (stereo not drawn) | 2.5 | -0.7 | 1.0 | 1.6 | -2.5 | nt | nt | nt | nt
Cc1cc(C)nc(Nc2nc(C(N)Cc3ccc(F)cc3)cs2)n1 (stereo not drawn) | nt | nt | 1.9 | nt | 27.8 | nt | nt | nt | nt
O=C(COC(=O)c1ccc(O)cc1O)Nc1cc(-c2ccccc2)nn1-c1ccccc1 | 3.2 | 3.3 | 71.5* | -17.9 | 11.7 | 35.1* | 38.4 | 8.5 | 10.8
Cc1ccc(NC(=O)C(C)c2ccc(-c3ccccc3)c(F)c2)c(C)c1 (stereo not drawn) | 0.7 | -0.2 | 54.3* | -11.5 | 18.8 | 18.1 | 22.5 | 2.7 | 3.9
O=C(COC(=O)c1ccc2c(c1)S(=O)(=O)N=C1CCCCCN12)NCc1cccs1 | -0.1 | -0.6 | -33.0 | -1.1 | -0.6 | nt | nt | nt | nt
CC(=O)c1cccc(OCC(=O)Nc2ccccc2N2CCOCC2)c1 | 2.1 | 0.1 | 51.4* | 2.7 | 10.5 | 19.2 | 38.1 | 7.1 | 6.8
COc1cccc(CN2CCN(C(=O)c3cc(-c4cccnc4)nc4ccc(C)cc34)CC2)c1 | -0.1 | 1.4 | 65.8* | -16.7 | 13.9 | 27.4* | 48.2 | 8.9 | 8.0
C[C@@H]1CN([C@@H](C)CO)C(=O)CCCn2cc(nn2)CO[C@H]1CN(C)C(=O)C1CC1 | nt | nt | -12.1 | nt | 2.2 | nt | nt | nt | nt
COC(=O)[C@]12C[C@H](CC(=O)NCc3cccc4ccccc34)C(=O)N(CCC3=CCCCC3)C1=C[C@H](COCc1ccccc1)O[C@@H]2C | nt | nt | -5.3 | nt | 0.3 | nt | nt | nt | nt
CCN(CC)S(=O)(=O)c1ccc2nc(NC(=O)c3cccs3)sc2c1 | 6.2 | 8.1 | 62.7* | -21.8 | 37.1 | 18.5 | 36.6 | 9.6 | 17.0
COc1ccccc1N1CCN(Cc2nc(-c3ccc(F)cc3)oc2C)CC1 | 0.9 | -0.3 | 10.0 | -13.7 | 1.1 | nt | nt | nt | nt
COC(=O)c1cccc(NC(=O)c2ccc3c(c2)C(=O)N(C(C)(C)C)C3=O)c1 | 2.5 | -2.1 | 64.8* | -12.2 | 11.2 | 37.8* | 63.2* | 9.3 | 6.3
Oc1ccc(N=Nc2ccc3c(c2)OCCO3)c2cccnc12 | -1.0 | 1.8 | 83.5* | -5.7 | 25.7 | 31.9* | 30.6 | 3.4 | 7.5
C=CCc1cccc2cc(C(=O)N(C)C)c(=O)oc12 | -0.1 | -0.3 | 0.5 | -0.2 | -0.9 | nt | nt | nt | nt
COc1cc(/C=N/NC(=O)c2cc(-c3c(C)nn(-c4ccccc4)c3C)n[nH]2)ccc1O | 1.5 | -0.2 | 54.2* | -6.8 | 6.7 | 27.5* | 40.8 | 6.2 | 5.6
O=C1COc2ccc(C(=O)COC(=O)CCSc3ccc(Cl)cc3)cc2N1 | 1.8 | 2.9 | 56.4* | -15.8 | 13.7 | 36.6* | 33.4 | 9.9 | 3.7
Cc1ccccc1OCC(=O)NNC(=O)C1CCN(c2ncnc3sc(C)c(C)c23)CC1 | 3.5 | -1.0 | 69.9* | -14.0 | 24.5 | 38.8* | 56.5* | 13.5* | 29.9
COc1cc(/C=N/NC(=O)c2cccnc2)ccc1OS(=O)(=O)c1cc(C)ccc1C | 2.0 | 2.9 | 63.9* | -13.4 | 25.1 | 31.6* | 57.2* | 13.9* | 11.8
N/C(=N\c1nc2ccccc2o1)NC(=O)c1ccccc1NC(=O)c1ccccc1 | 0.9 | 0.7 | 64.8* | -9.9 | 12.2 | 33.2* | 36.5 | 2.8 | -0.7
SMILES | V1aR counter | OXTR ag | TAAR1 antagonist | OXTR potentiator | TAAR1 agonist | TAAR1 nonsel count | TAAR1 ant conf | Ga16 nonsel ag | TAAR1 ag counter
CS(=O)c1nc(-c2ccc(Br)cc2)cc(-c2ccccc2)c1C#N (stereo not drawn) | 1.1 | -1.8 | 69.7* | -7.9 | -2.0 | 27.1* | 53.0* | 4.4 | 1.7
CCN1CCN(c2ccc(NC(=O)c3cccc(OCc4ccccc4)c3)cc2)CC1 | 3.8 | 6.1 | -1.3 | -7.5 | 17.7 | nt | nt | nt | nt
O=C(OCCOc1ccc(Cl)cc1)c1cc(S(=O)(=O)N2CCCCC2)ccc1N1CCOCC1 | nt | nt | 32.2 | nt | 0.3 | nt | nt | nt | nt
FC(F)(F)C(F)(F)C(F)(F)c1nc2nc(Cl)c(Cl)nc2[nH]1 | nt | nt | -16.2 | nt | -0.9 | nt | nt | nt | nt
CCN(CC)c1ccc(C(=O)NNC(=O)C2CCN(c3ncnc4sc(C)c(C)c34)CC2)cc1 | nt | nt | 56.1* | nt | 8.1 | 25.9* | 34.9 | 7.6 | 14.8
CC1CCc2cc(F)ccc2N1C(=O)CSc1nnc2c(n1)[nH]c1ccccc12 (stereo not drawn) | 1.2 | -0.5 | 56.2* | -17.7 | 13.3 | 34.0* | 58.0* | 7.3 | 9.3
COc1ccc(OC(=O)N(C)C[C@H]2OCc3cn(nn3)CCCC(=O)N([C@H](C)CO)C[C@@H]2C)cc1 | nt | nt | 2.7 | nt | 0.6 | nt | nt | nt | nt
COc1ccccc1/C=C/C(=O)NC(=S)N1CCN(C)CC1 | nt | nt | 17.6 | nt | 3.8 | nt | nt | nt | nt
O=C(NCc1ccco1)c1cccc(-c2nnc(-c3ccccc3)o2)c1 | 0.7 | -2.1 | 61.7* | 4.2 | 10.8 | 22.0* | 42.3 | 6.5 | 9.7

Bioassay records as filed in PubChem BioAssay.
